Test results as given in ChEMBL document CHEMBL3826964, “Structure-based design and synthesis of triazole-based macrocyclic inhibitors of norovirus protease: Structural, biochemical, spectroscopic, and antiviral studies” (Eur J Med Chem, 2016).

Columns and labels:
[1] = Cytotoxicity against human HG23 cells after 72 hrs by CytoTox-96 non-radioactive cytotoxicity assay; assay type: cell-based; details: hg23, 72 h
Norovirus = assay: Antiviral activity against HG23 cells harboring Norovirus replicon assessed as decrease in viral RNA level measured after 48 hrs by qRT-PCR analysis; assay type: functional, cell-based; details: HG23, 48 h
Procedure, shortened: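 One-day-old HG23 cells (Norwalk virus replicon-bearing) exposed to 1.0–100 μM compound for 48 h; total RNA extracted and norovirus RNA quantified by qRT-PCR, normalized to β-actin. Percent reduction versus mock-treated cells used to calculate EC50; at least two independent experiments.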

| SMILES | CC50 [1] [µM] | EC50 (Norovirus) [µM] |
| --- | --- | --- |
| CC(C)C[C@@H]1NC(=O)[C@@H](NC(=O)OCc2ccccc2)Cc2cn(nn2)CCNC(=O)CC[C@@H](C=O)NC1=O | > 100 | 53.2 |
| CC(C)C[C@@H]1NC(=O)[C@@H](NC(=O)OCc2ccccc2)Cc2cn(nn2)CCCCNC(=O)CC[C@@H](C=O)NC1=O | > 100 | 46.3 |
| O=C[C@@H]1CCC(=O)NCCCCCCn2cc(nn2)C[C@H](NC(=O)OCc2ccccc2)C(=O)N[C@@H](CC2CCCCC2)C(=O)N1 | > 100 | 88.3 |
| CC(C)C[C@@H]1NC(=O)[C@@H](NC(=O)OCc2ccccc2)Cc2cn(nn2)CCCNC(=O)CC[C@@H](C=O)NC1=O | > 100 | 81.5 |
| O=C[C@@H]1CCC(=O)NCCCCCn2cc(nn2)C[C@H](NC(=O)OCc2ccccc2)C(=O)N[C@@H](CC2CCCCC2)C(=O)N1 | > 100 | 3.8 |
| O=C[C@@H]1CCC(=O)NCCCCn2cc(nn2)C[C@H](NC(=O)OCc2ccccc2)C(=O)N[C@@H](CC2CCCCC2)C(=O)N1 | > 100 | 30.5 |
| O=C[C@@H]1CCC(=O)NCCCCCCn2cc(nn2)C[C@H](NC(=O)OCc2ccccc2)C(=O)N[C@@H](Cc2ccccc2)C(=O)N1 | > 100 | 29.5 |
| CC(C)C[C@@H]1NC(=O)[C@@H](NC(=O)OCc2ccccc2)Cc2cn(nn2)CCCCCNC(=O)CC[C@@H](C=O)NC1=O | > 100 | 6.2 |
| CC(C)C[C@@H]1NC(=O)[C@@H](NC(=O)OCc2ccccc2)CCCn2cc(nn2)CNC(=O)CC[C@@H](C=O)NC1=O | – | 8.5 |
| O=C[C@@H]1CCC(=O)NCCn2cc(nn2)C[C@H](NC(=O)OCc2ccccc2)C(=O)N[C@@H](CC2CCCCC2)C(=O)N1 | > 100 | 25.5 |
| CC(C)C[C@@H]1NC(=O)[C@@H](NC(=O)OCc2ccccc2)Cc2cn(nn2)CCCCCCNC(=O)CC[C@@H](C=O)NC1=O | > 100 | 42.1 |
| O=C[C@@H]1CCC(=O)NCCCn2cc(nn2)C[C@H](NC(=O)OCc2ccccc2)C(=O)N[C@@H](CC2CCCCC2)C(=O)N1 | > 100 | 16.1 |
